Columns and labels:
Trypanosoma cruzi = experiment: Trypanocidal activity against Trypanosoma cruzi Tulahuen C2C4 amastigotes infected in rat L6 cells after 4 days; type: functional, organism-based; conditions: Tulahuen C2C4, L6, 96 h
[1] = Induction of NO release assessed as nitrite level; type: physicochemical
How it was run: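 Indirect measurement on a Sievers NOA 280 nitric oxide analyser; compounds dissolved in DMSO (1 mg in 200 µL) and analysed in oxygenated medium. Nitrite anion, the NO degradation byproduct, quantified; result given as IC50.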

Cruzipain = Cruzipain (Trypanosoma cruzi, UniProt P25779); experiment: Inhibition of Trypanosoma cruzi cruzain expressed in Escherichia coli M15/DH5alpha using Z-Phe-Arg-AMC as substrate by spectrofluorometry
Cruzipain, sequence (P25779 whole entry, the tested form may be a part): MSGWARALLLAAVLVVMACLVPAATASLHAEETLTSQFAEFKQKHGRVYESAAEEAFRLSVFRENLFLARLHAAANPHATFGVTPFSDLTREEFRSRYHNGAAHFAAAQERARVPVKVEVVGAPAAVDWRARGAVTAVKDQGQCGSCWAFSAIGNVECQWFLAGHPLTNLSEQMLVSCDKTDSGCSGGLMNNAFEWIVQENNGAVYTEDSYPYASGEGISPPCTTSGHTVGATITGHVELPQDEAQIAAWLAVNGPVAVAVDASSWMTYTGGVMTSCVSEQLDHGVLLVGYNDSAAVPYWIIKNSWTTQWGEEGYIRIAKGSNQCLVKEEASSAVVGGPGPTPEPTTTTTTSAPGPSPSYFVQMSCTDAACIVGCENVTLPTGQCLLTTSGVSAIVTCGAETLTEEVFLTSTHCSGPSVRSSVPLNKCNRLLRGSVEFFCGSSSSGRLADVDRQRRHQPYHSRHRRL
How it was run: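 C-terminally truncated cruzain (0.64 nM) in 50 mM sodium phosphate, 100 mM NaCl, 5 mM EDTA, 5 mM DTT, pH 6.5, preincubated 5 min at room temperature with inhibitor before adding Z-Phe-Arg-AMC. AMC release followed by fluorescence (ex 355, em 460 nm). IC50 by nonlinear regression of activity relative to no-inhibitor control.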

[2] = Permeability across apical to basolateral side in human Caco2 cells; type: ADME, cell-based; conditions: Caco-2, read-out: permeability
How it was run: (§1)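 Caco-2 grown 21 days on Transwell filters (seeded 5 × 10⁴ cells/cm²); monolayer integrity checked by TEER and fluorescein, metoprolol, amoxicillin markers. […] compound in HBSS pH 7.4 dosed A→B and B→A, basolateral pH 7.4, 37 °C, orbital shaking 25 rpm. Quantified by HPLC-UV 254 nm (C18, 35 °C, phosphate pH 3.5/acetonitrile 50:50). Papp = (VR·ΔQ/Δt)/(A·C0), using only receiver concentrations under 10% of donor.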

[3] = Permeability across basolateral to apical side in human Caco2 cells; type: ADME, cell-based; conditions: Caco-2, read-out: permeability; how it was run: as §1
[4] = Efflux ratio of permeability from basolateral to apical side over apical to basolateral side in human Caco2 cells; type: ADME, cell-based; conditions: Caco-2
HepG2 = experiment: Cytotoxicity against human HepG2 cells after 24 hrs by XTT assay; type: cell-based; conditions: HepG2, 24 h
How it was run: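 Cells kept in DMEM with 10% FCS, penicillin/streptomycin and bicarbonate at 37 °C, 5% CO2; plated at 5 × 10⁴ cells/well 24 h before treatment. Exposed 24 h to […] in DMSO (final 0.44% v/v). After two PBS washes, XTT reagent added for 1 h at 37 °C; OD 450 nm minus 690 nm, normalized to medium-only controls.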

[5] = Selectivity index, ratio of IC50 for human HepG2 cells to IC50 for Trypanosoma cruzi Tulahuen C2C4; type: toxicity, cell-based; conditions: read-out: Ratio IC50
How it was run: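 SI computed as XTT cytotoxicity IC50 divided by amastigote IC50.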

| Structure (SMILES) | IC50 (Trypanosoma cruzi) [µM] | IC50 [1] [µM] | IC50 (Cruzipain) [µM] | Papp A→B [2] [×10⁻⁶ cm/s] | Papp B→A [3] [×10⁻⁶ cm/s] | efflux ratio [4] | IC50 (HepG2) [µM] | selectivity ratio [5] |
| --- | --- | --- | --- | --- | --- | --- | --- | --- |
| Cc1c(/C=N/NC(=O)c2cccc([N+](=O)[O-])c2)no[n+]1[O-] | 9.94 | 52 | – | – | – | – | – | – |
| Cc1c(/C=N/NC(=O)c2ccco2)no[n+]1[O-] | 6.7 | 1220 | – | – | – | – | – | – |
| Cc1c(/C=N/NC(=O)c2ccccc2)no[n+]1[O-] | > 100 | 210 | – | – | – | – | – | – |
| Cc1c(/C=N/NC(=O)Cc2ccccc2)no[n+]1[O-] | > 100 | 898 | – | – | – | – | – | – |
| Cc1c(/C=N/NC(=O)c2ccc(Br)cc2)no[n+]1[O-] | 27.4 | 102 | – | – | – | – | – | – |
| Cc1c(/C=N/NC(=O)c2ccc(Cl)cc2)no[n+]1[O-] | 14.3 | 56 | – | – | – | – | – | – |
| Cc1c(/C=N/NC(=O)c2ccc([N+](=O)[O-])cc2)no[n+]1[O-] | 2.88 | 242 | 11.2 | 43.2 | 37.6 | 0.87 | 80.9 | 28.1 |
| Cc1c(/C=N/NC(=O)c2ccccc2Nc2ccccc2)no[n+]1[O-] | 5.69 | 124 | – | – | – | – | – | – |
| O=C(N/N=C/c1c(-c2ccccc2)no[n+]1[O-])c1ccco1 | 8.12 | 867 | – | – | – | – | – | – |
| O=C(N/N=C/c1c(-c2ccccc2)no[n+]1[O-])c1ccc(Cl)cc1 | > 100 | 4230 | – | – | – | – | – | – |
| O=C(N/N=C/c1c(-c2ccccc2)no[n+]1[O-])c1ccc(Br)cc1 | > 100 | 601 | – | – | – | – | – | – |
| O=C(N/N=C/c1c(-c2ccccc2)no[n+]1[O-])c1cccc([N+](=O)[O-])c1 | 15.3 | 912 | – | – | – | – | – | – |
| O=C(N/N=C/c1c(-c2ccccc2)no[n+]1[O-])c1ccccc1 | > 100 | 132 | – | – | – | – | – | – |
| O=C(N/N=C/c1c(-c2ccccc2)no[n+]1[O-])c1ccc([N+](=O)[O-])cc1 | 2.9 | 110 | 15.1 | 0.82 | 0.52 | 0.63 | 45.5 | 15.7 |
| O=C(Cc1ccccc1)N/N=C/c1c(-c2ccccc2)no[n+]1[O-] | 9.1 | 33.4 | – | – | – | – | – | – |
| O=C(Cn1ccnc1[N+](=O)[O-])NCc1ccccc1 [BENZNIDAZOLE] | 1.5 | – | – | – | – | – | 28.1 | 18.7 |

Source: ChEMBL document CHEMBL3286336, “Design, synthesis and biological evaluation of hybrid bioisoster derivatives of N-acylhydrazone and furoxan groups with potential and selective anti-Trypanosoma cruzi activity” (Eur J Med Chem, 2014)
